Values after ≈ are worked out from the molar mass of the structure shown.
What was measured:
MRC5 = experiment: Cytotoxic concentration against human lung fibroblast MRC-5 cells; assay type: functional
Summary of the method: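 Human lung fibroblasts grown in MEM + 5% heat-inactivated FCS, about 5000 cells/well, exposed to compound in triplicate. Viability read after 7 days with Alamar Blue fluorescent dye and expressed as percent reduction versus untreated wells. CC50 estimated from log-concentration plot; value is mean of three replicates.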

Leishmania infantum [1] = experiment: (§1) Inhibitory concentration against intracellular amastigotes of Leishmania infantum; assay type: functional
Summary of the method: (§2)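 Mouse peritoneal macrophages elicited by intraperitoneal 2% potato starch and harvested ~24 h later in RPMI-1640. Each well held 3 × 10^4 macrophages plus 3 × 10^5 parasites with compound, final 0.5–32 µg/mL, in triplicate. After 5 days at 37 °C, Giemsa-stained intracellular amastigotes counted microscopically, expressed as percent reduction vs untreated; mean of three replicates.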

Leishmania infantum [2] = experiment: as §1; assay type: functional, organism-based; summary of the method: as §2
Leishmania infantum [3] = experiment: Lowest dose (single subcutaneous administration) causing >90% reduction of liveramastigotes of Leishmania infantum in mouse; assay type: functional
Summary of the method: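 Male BALB/c mice given 10^7 L. infantum amastigotes (from spleen of infected donor hamster) intravenously via lateral tail vein on day 0, three per group. Single subcutaneous dose in isotonic saline (filter-sterilized, diluted from 2 mg/mL stock) given day 0. At 7 days post-treatment, Giemsa-stained liver impression smears scored for amastigotes per liver cell.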

[4] = Leishmania infantum, read-out: IC50

Row | Compound | CC50 (MRC5) | IC90 (Leishmania infantum [1]) | IC50 (Leishmania infantum [2]; [4]) | Dose (Leishmania infantum [3]) | IC50 (Leishmania infantum [2]) | DOSE (Leishmania infantum [3])
1 | C[C@@H]1[C@H](O)[C@@H](C)/C=C/C=C/C=C/C=C/C=C/C=C/C=C/[C@H](O[C@@H]2O[C@H](C)[C@@H](O)[C@H](N)[C@@H]2O)C[C@@H]2O[C@](O)(C[C@@H](O)C[C@@H](O)[C@H](O)CC[C@@H](O)C[C@@H](O)CC(=O)O[C@H]1C)C[C@H](O)[C@H]2C(=O)O [AMPHOTERICIN B] | > 32 mg/L | 0.373 mg/L (≈ 0.404 µM) | 0.285 mg/L (≈ 0.308 µM) | >10 mg/kg |  | 
2 | C/C=C(/C)C(=O)O[C@H]1[C@H](OC(=O)/C=C/c2ccccc2)[C@@]23C(CC1(C)C)[C@]1(CCC4[C@@]5(C)CC[C@H](O[C@@H]6OC(C(=O)O)[C@@H](O)C(O[C@@H]7OC(CO)[C@H](O)C(O)[C@@H]7OC7O[C@@H](C)C(O)[C@H](O)C7OC7O[C@@H](C)[C@H](O)C(O)[C@@H]7O)[C@@H]6O[C@@H]6OC(CO)[C@@H](O)C(O)[C@@H]6O)C(C)(C)C5CC[C@@]4(C)[C@]1(C)C[C@H]2OC(C)=O)O[C@@H]3O (stereo partly specified) | 8 mg/L (≈ 5.15 µM) | 0.125 mg/L (≈ 0.0805 µM) | 0.041 mg/L (≈ 0.0264 µM) | >0.8 mg/kg |  | 
3 | STIBOGLUCONATE [listing 1 of 2 here] |  |  |  |  | 5.6 mg/L | 
4 | C[C@@H]1OC(O[C@H]2C(O)[C@@H](O)C(CO)O[C@H]2OC2[C@H](O)C(C(=O)O)O[C@@H](O[C@H]3CC[C@@]4(C)C(CC[C@]5(C)C4CC[C@]46O[C@H](O)[C@]7(C4CC(C)(C)[C@@H](OC(=O)c4ccccc4)[C@@H]7OC(=O)/C=C\c4ccccc4)[C@H](O)C[C@]65C)C3(C)C)[C@H]2O[C@@H]2OC(CO)[C@@H](O)C(O)[C@@H]2O)C(OC2O[C@@H](C)[C@H](O)C(O)[C@@H]2O)[C@@H](O)C1O (stereo partly specified) | 0.5 mg/L (≈ 0.326 µM) | 0.031 mg/L (≈ 0.0202 µM) | 0.018 mg/L (≈ 0.0117 µM) | 0.8 mg/kg |  | 
5 | STIBOGLUCONATE [listing 2 of 2 here] | > 32 mg/L | > 32 mg/L |  |  |  | > 40 mg/kg
6 | CC1(C)CC2C3=CCC4[C@@]5(C)CC[C@H](O)C(C)(C)C5CC[C@@]4(C)[C@]3(C)C[C@@H](O)[C@@]2(C=O)[C@@H](OC(=O)/C=C/c2ccccc2)[C@@H]1OC(=O)c1ccccc1 (stereo partly specified) | 32 mg/L (≈ 44.3 µM) | > 16 mg/L | 8 mg/L (≈ 11.1 µM) | >40 mg/kg |  | 
7 | C/C=C(/C)C(=O)O[C@H]1[C@H](OC(=O)/C=C\c2ccccc2)[C@@]23C(CC1(C)C)[C@]1(CCC4[C@@]5(C)CC[C@H](O[C@@H]6OC(C(=O)O)[C@@H](O)C(O[C@@H]7OC(CO)[C@H](O)C(O)[C@@H]7OC7O[C@@H](C)C(O)[C@H](O)C7OC7O[C@@H](C)[C@H](O)C(O)[C@@H]7O)[C@@H]6O[C@@H]6OC(CO)[C@@H](O)C(O)[C@@H]6O)C(C)(C)C5CC[C@@]4(C)[C@]1(C)C[C@H]2O)O[C@@H]3O (stereo partly specified) | 0.5 mg/L (≈ 0.331 µM) | 0.094 mg/L (≈ 0.0622 µM) | 0.023 mg/L (≈ 0.0152 µM) | >0.8 mg/kg |  | 
8 | C[C@@H]1OC(O[C@H]2C(O)[C@@H](O)C(CO)O[C@H]2OC2[C@H](O)C(C(=O)O)O[C@@H](O[C@H]3CC[C@@]4(C)C(CC[C@]5(C)C4CC[C@]46O[C@H](O)[C@]7(C4CC(C)(C)[C@@H](OC(=O)c4ccccc4)[C@@H]7OC(=O)/C=C/c4ccccc4)[C@H](O)C[C@]65C)C3(C)C)[C@H]2O[C@@H]2OC(CO)[C@@H](O)C(O)[C@@H]2O)C(OC2O[C@@H](C)[C@H](O)C(O)[C@@H]2O)[C@@H](O)C1O (stereo partly specified) | 0.5 mg/L (≈ 0.326 µM) | 0.012 mg/L (≈ 0.00782 µM) | 0.007 mg/L (≈ 0.00456 µM) | 0.2 mg/kg |  | 
9 | CC=C(C)C(=O)O[C@H]1[C@H](OC(=O)/C=C/c2ccccc2)[C@@]2(C=O)C(CC1(C)C)C1=CCC3[C@@]4(C)CC[C@H](O)C(C)(C)C4CC[C@@]3(C)[C@]1(C)C[C@H]2O (stereo partly specified) | > 32 mg/L | > 32 mg/L | > 32 mg/L |  |  | 
10 | C/C=C(/C)C(=O)O[C@H]1[C@H](OC(=O)CCc2ccccc2)[C@@]23C(CC1(C)C)[C@]1(CCC4[C@@]5(C)CC[C@H](O[C@@H]6OC(C(=O)O)[C@@H](O)C(O[C@@H]7OC(CO)[C@H](O)C(O)[C@@H]7OC7O[C@@H](C)C(O)[C@H](O)C7OC7O[C@@H](C)[C@H](O)C(O)[C@@H]7O)[C@@H]6O[C@@H]6OC(CO)[C@@H](O)C(O)[C@@H]6O)C(C)(C)C5CC[C@@]4(C)[C@]1(C)C[C@H]2O)O[C@@H]3O (stereo partly specified) | 0.6 mg/L (≈ 0.396 µM) | 0.03 mg/L (≈ 0.0198 µM) | 0.018 mg/L (≈ 0.0119 µM) |  |  | 
11 | C[C@@H]1OC(O[C@H]2C(O)[C@@H](O)C(CO)O[C@H]2OC2[C@H](O)C(C(=O)O)O[C@@H](O[C@H]3CC[C@@]4(C)C(CC[C@]5(C)C4CC[C@]46O[C@H](O)[C@]7(C4CC(C)(C)[C@@H](OC(=O)c4ccccc4)[C@@H]7OC(=O)CCc4ccccc4)[C@H](O)C[C@]65C)C3(C)C)[C@H]2O[C@@H]2OC(CO)[C@@H](O)C(O)[C@@H]2O)C(OC2O[C@@H](C)[C@H](O)C(O)[C@@H]2O)[C@@H](O)C1O (stereo partly specified) | 0.3 mg/L (≈ 0.195 µM) | 0.015 mg/L (≈ 0.00977 µM) | 0.009 mg/L (≈ 0.00586 µM) |  |  | 
12 | CC(=O)O[C@@H]1C[C@]2(C)C(=CCC3[C@@]4(C)CC[C@H](O)C(C)(C)C4CC[C@]32C)C2CC(C)(C)[C@@H](OC(=O)c3ccccc3)[C@H](OC(=O)/C=C/c3ccccc3)[C@@]21C=O (stereo partly specified) | > 32 mg/L | > 32 mg/L | > 32 mg/L |  |  | 
13 | CC1(C)CC2C3=CCC4[C@@]5(C)CC[C@H](O)C(C)(C)C5CC[C@@]4(C)[C@]3(C)C[C@@H](O)[C@@]2(C=O)[C@@H](OC(=O)/C=C\c2ccccc2)[C@@H]1OC(=O)c1ccccc1 (stereo partly specified) | > 32 mg/L | > 32 mg/L | > 32 mg/L |  |  | 
14 | C[C@@H]1OC(O[C@H]2C(O)[C@@H](O)C(CO)O[C@H]2OC2[C@H](O)C(C(=O)O)O[C@@H](O[C@H]3CC[C@@]4(C)C(CC[C@]5(C)C4CC[C@]46O[C@H](O)[C@]7(C4CC(C)(C)[C@@H](O)[C@@H]7O)[C@H](O)C[C@]65C)C3(C)C)[C@H]2O[C@@H]2OC(CO)[C@@H](O)C(O)[C@@H]2O)C(OC2O[C@@H](C)[C@H](O)C(O)[C@@H]2O)[C@@H](O)C1O (stereo partly specified) | > 32 mg/L | > 32 mg/L | > 32 mg/L | >40 mg/kg |  | 
15 | CC(=O)O[C@@H]1C[C@]2(C)[C@@]3(CCC4[C@@]5(C)CC[C@H](O[C@@H]6OC(C(=O)O)[C@@H](O)C(O[C@@H]7OC(CO)[C@H](O)C(O)[C@@H]7OC7O[C@@H](C)C(O)[C@H](O)C7OC7O[C@@H](C)[C@H](O)C(O)[C@@H]7O)[C@@H]6O[C@@H]6OC(CO)[C@@H](O)C(O)[C@@H]6O)C(C)(C)C5CC[C@]42C)O[C@H](O)[C@]12C3CC(C)(C)[C@@H](OC(=O)c1ccccc1)[C@@H]2OC(=O)/C=C/c1ccccc1 (stereo partly specified) | 8 mg/L (≈ 5.08 µM) | 0.125 mg/L (≈ 0.0793 µM) | 0.046 mg/L (≈ 0.0292 µM) | >0.8 mg/kg |  | 
16 | C/C=C(/C)C(=O)O[C@H]1[C@H](OC(=O)/C=C\c2ccccc2)[C@@]2(C=O)C(CC1(C)C)C1=CCC3[C@@]4(C)CC[C@H](O)C(C)(C)C4CC[C@@]3(C)[C@]1(C)C[C@H]2O (stereo partly specified) | > 32 mg/L | > 32 mg/L | 22 mg/L (≈ 31.4 µM) |  |  | 
17 | C/C=C(/C)C(=O)O[C@H]1[C@H](OC(=O)/C=C/c2ccccc2)[C@@]23C(CC1(C)C)[C@]1(CCC4[C@@]5(C)CC[C@H](O[C@@H]6OC(C(=O)O)[C@@H](O)C(O[C@@H]7OC(CO)[C@H](O)C(O)[C@@H]7OC7O[C@@H](C)C(O)[C@H](O)C7OC7O[C@@H](C)[C@H](O)C(O)[C@@H]7O)[C@@H]6O[C@@H]6OC(CO)[C@@H](O)C(O)[C@@H]6O)C(C)(C)C5CC[C@@]4(C)[C@]1(C)C[C@H]2O)O[C@@H]3O (stereo partly specified) | 0.1 mg/L (≈ 0.0662 µM) | 0.021 mg/L (≈ 0.0139 µM) | 0.014 mg/L (≈ 0.00926 µM) | 0.4 mg/kg |  | 
18 | C/C=C(/C)C(=O)O[C@H]1[C@H](OC(=O)/C=C/c2ccccc2)[C@@]2(C=O)C(CC1(C)C)C1=CCC3[C@@]4(C)CC[C@H](O)C(C)(C)C4CC[C@@]3(C)[C@]1(C)C[C@H]2OC(C)=O (stereo partly specified) | > 32 mg/L | > 32 mg/L | > 32 mg/L |  |  | 
